The source of these data is ChEMBL document CHEMBL4028870, “Controlling Plasma Stability of Hydroxamic Acids: A MedChem Toolbox” (J Med Chem, 2017).

Some results are limits rather than exact numbers.

Common to all, as to assay type: ADME, cell-free
The nature of series [1]: Half life in rat plasma at 10 uM up to 360 mins by LC-MS/MS analysis. Summed up:
(§1)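 Plasma incubated in duplicate at 37 °C with 10 µM test compound (1% methanol; from 1 mM methanol stock). Samples taken at 0, 15, 30, 60, 120, 240 and 360 min and quenched with 9 volumes of ice-cold methanol containing 500 nM internal standard, then centrifuged. Analyte/IS area ratios were quantified by LC-MS/MS as % remaining versus T0. t1/2 = −0.693/k, with k from the slope of log % remaining versus time.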

The nature of series [2]: Half life in human plasma at 10 uM up to 360 mins by LC-MS/MS analysis. Summed up:
as §1

The subject of series [3] is Plasma. Nature of the series: Stability in rat plasma at 10 uM up to 360 mins in presence of EDTA by LC-MS/MS analysis. To be noted: 6 h. The procedure, abridged: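 Rat plasma incubated in duplicate at 37 °C with 10 µM test compound (1% methanol), plus either 1 mM DTNB (11) or 0.5 mM EDTA (12). Duplicate controls used methanol in place of the inhibitor. Samples taken from 0 to 360 min and quenched with 9 volumes of cold methanol containing internal standard. Remaining compound measured by LC-MS/MS relative to T0.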

As usually defined, the half-life is the time needed for the level to fall by half in the phase considered. A low value points to fast loss. Take `CC(Cc1ccccc1)(C(=O)NO)C(=O)NCc1ccccc1` (configuration not stated): the half-life at 10 µM in series [1] was 1.5 h; in series [2] it was over 6 h. In addition, the Stability result in series [3] is on record as “Unstable”.

As to `O=C(NO)C1Cc2ccccc2CN1S(=O)(=O)c1ccccc1` (configuration not stated), the half-life at 10 µM in series [1] was 0.7 h; in series [2], over 6 h. Moreover, the Stability entry in series [3] is listed as “Unstable”.

In the case of `CC(CCc1ccccc1)C(=O)NO` (configuration not stated), the half-life at 10 µM in series [1] and in series [2] was over 6 h each time.

For the compound `O=C(CCCCc1ccccc1)NO`, the half-life at 10 µM was 0.9 to 0.93 h in series [1] and over 6 h in series [2]. Besides, the Stability entry in series [3] was “Unstable”.

As to `O=C(NO)C(Cc1ccccc1)C(=O)NCc1ccncc1` (configuration not stated), the values for the half-life at 10 µM in series [1] and in series [2] were 3.3 h and over 6 h, respectively. In addition, the Stability entry in series [3] is on record as “Unstable”.

Turning to `O=C(NO)C(Cc1ccccc1)C(=O)NCc1ccc(F)cc1` (configuration not stated), the Stability result in series [3] is given as “Unstable”.

For `O=C(CC(=O)NCc1ccccc1)NO`, the half-life at 10 µM in series [1] and in series [2] was over 6 h in each case.

As for `O=C(CC12CC3CC(CC(C3)C1)C2)NO`, the half-life at 10 µM in series [1] and in series [2] was over 6 h throughout.

In the case of `O=C(/C=C/c1ccc(S(=O)(=O)Nc2ccccc2)cc1)NO`, the half-life at 10 µM in series [1] and in series [2] was over 6 h each time.

For `O=C(CC(=O)NCc1ccc(F)cc1)NO`, the half-life at 10 µM in series [1] and in series [2] was over 6 h in each case.

For the compound `O=C(NO)[C@H](Cc1ccccc1)NS(=O)(=O)c1ccccc1`, the half-life at 10 µM in series [1] is 0.1 h; in series [2], over 6 h. For the same compound, the Stability entry in series [3] was “Unstable”.

In the case of `O=C(CCCCCc1ccccc1)NO`, the half-life at 10 µM was 4.5 h in series [1] and over 6 h in series [2]. Besides, the Stability entry in series [3] was “Unstable”.

Consider `O=C(CC1CCCCC1)NO`, for which the half-life at 10 µM in series [1] and in series [2] was over 6 h each time.

In the case of `O=C(NO)C(Cc1ccncc1)C(=O)NCc1ccccc1` (configuration not stated), the half-life at 10 µM was 4.5 h in series [1] and over 6 h in series [2]. In addition, in series [3], the Stability entry is “Unstable”.

For the compound `O=C(CCNC(=O)c1ccccc1)NO`, the half-life at 10 µM in series [1] was 2.5 h; in series [2], over 6 h. The Stability entry in series [3] is “Unstable”.

On to `O=C(NO)C1CCN(C(=O)c2ccccc2)C1` (configuration not stated), for which the half-life at 10 µM in series [1] and in series [2] was over 6 h throughout.

Consider `O=C(CC(=O)Nc1ccccc1)NO`, for which the half-life at 10 µM in series [1] and in series [2] was over 6 h throughout.

As for `CC(C)(C(=O)NO)C(=O)NCc1ccccc1`, the half-life at 10 µM in series [1] and in series [2] was over 6 h each time.

As to `O=C(NO)C(CCc1ccccc1)Cc1ccccc1` (configuration not stated), the half-life at 10 µM in series [1] and in series [2] was over 6 h throughout.

Turning to `CC(C(=O)NO)C(=O)NCc1ccccc1` (configuration not stated), the half-life at 10 µM in series [1] and in series [2] was over 6 h throughout.

Regarding `CC(C)[C@H](C(=O)NO)N(Cc1ccccc1)S(=O)(=O)c1ccccc1`, the half-life at 10 µM in series [1] and in series [2] was over 6 h each time.

On to `O=C(N[C@@H](CO)C(=O)NO)c1ccc(-c2ccccc2)cc1`, for which the half-life at 10 µM in series [1] and in series [2] was over 6 h in each case.

For the compound `CS(=O)(=O)C(CCc1ccccc1)(Cc1ccccc1)C(=O)NO` (configuration not stated), the half-life at 10 µM in series [1] and in series [2] was over 6 h in each case.

For `O=C(CCNCc1ccccc1)NO`, the half-life at 10 µM in series [1] was 2.1 h; in series [2], over 6 h. Moreover, the Stability entry in series [3] is “Unstable”.

For `CC(CCc1ccccc1)(C(=O)NO)S(=O)(=O)c1ccccc1` (configuration not stated), the half-life at 10 µM in series [1] and in series [2] was over 6 h each time.

As for `O=C(NO)C1(C(=O)NCc2ccccc2)CC1`, the half-life at 10 µM in series [1] and in series [2] was over 6 h in each case.

As for `O=C(CNC(=O)Cc1ccccc1)NO`, the figures for the half-life at 10 µM in series [1] and in series [2] were 0.29 h and over 6 h, respectively. The Stability result in series [3] is recorded as “Unstable”.

As for `O=C(NO)C1(NS(=O)(=O)c2ccccc2)CCOCC1`, the half-life at 10 µM in series [1] and in series [2] was over 6 h throughout.

Turning to `C[C@H](NCc1ccccc1)C(=O)NO`, the half-life at 10 µM in series [1] and in series [2] was over 6 h each time.

As for `O=C(CNC(=O)c1ccccc1)NO`, the half-life at 10 µM was 0.58 h in series [1] and over 6 h in series [2]. Also, the Stability entry in series [3] was “Unstable”.

With `O=C(NCC(C(=O)NO)N1CCCCC1)c1ccccc1` (configuration not stated), the half-life at 10 µM in series [1] is 0.4 h; in series [2] it was over 6 h. Moreover, the Stability result in series [3] was “Unstable”.

Turning to `O=C(CNCCc1ccccc1)NO`, the half-life at 10 µM in series [1] was 0.5 h; in series [2] it was over 6 h. For the same compound, the Stability entry in series [3] is recorded as “Unstable”.

With `O=C(NO)[C@@H](Cc1ccccc1)N(Cc1ccccc1)S(=O)(=O)c1ccccc1`, the half-life at 10 µM in series [1] and in series [2] was over 6 h in each case.

`O=C(NO)[C@H](Cc1ccccc1)NCc1ccccc1`: the half-life at 10 µM in series [1] is 1.8 h; in series [2], over 6 h. In addition, the Stability result in series [3] was “Unstable”.

Consider `O=C(NO)C(CCc1ccccc1)S(=O)(=O)c1ccccc1` (configuration not stated), for which the half-life at 10 µM in series [1] and in series [2] was over 6 h in each case.

For the compound `O=C(CNCc1ccccc1)NO`, the values for the half-life at 10 µM in series [1] and in series [2] were 3.6 h and over 6 h, respectively. Moreover, the Stability entry in series [3] is “Unstable”.

As for `O=C(/C=C/c1ccc(-c2ccccc2)cc1)NO`, the half-life at 10 µM in series [1] and in series [2] was over 6 h in each case.

Regarding `CC(Cc1ccccc1)(C(=O)NO)C(=O)NCc1ccc(F)cc1` (configuration not stated), the Stability entry in series [3] is listed as “Unstable”.

For the compound `CC(C(=O)NO)C(=O)NCc1ccc(F)cc1` (configuration not stated), the half-life at 10 µM in series [1] and in series [2] was over 6 h each time.

Consider `O=C(CCCCCCc1ccccc1)NO`, for which the half-life at 10 µM in series [1] and in series [2] was over 6 h throughout.

As to `O=C(/C=C/c1ccc(Cl)cc1Cl)NO` [CINNAMIC ACID HYDROXAMATE], the half-life at 10 µM in series [1] and in series [2] was over 6 h each time.

In the case of `CCCCc1nc2cc(/C=C/C(=O)NO)ccc2n1CCN(CC)CC` [PRACINOSTAT], the half-life at 10 µM in series [1] and in series [2] was over 6 h in each case.
